Measurements: ChEMBL document CHEMBL1123589, “Phenylpiperazine-based radiopharmaceuticals for brain imaging. 3. Synthesis and evaluation of radioiodinated 1-alkyl-4-phenylpiperazines” (J Med Chem, 1987)

Tests used:
Conditions in all cases: in vivo
Rattus norvegicus [1] = test: The biodistribution of the [125I]-labeled compound in rats after intravenous injection was evaluated in thyroid at 4.00 hrs; value ranges from 2.64-2.80 (ID.kg/g); format: ADME, organism-based, Thyroid gland
Method in brief: (§1)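 Male Sprague-Dawley rats (250–300 g) under ether anesthesia given iv 0.1 mL saline containing 10–15 μCi of NCA ¹²⁵I-labeled agent (chloramine-T iodination, HPLC-purified). Groups of 3 killed at 0.25, 1 and 4 h. Blood and tissues excised, weighed and γ-counted. Values are mean (range) of % injected dose × body mass (kg) per gram of tissue.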

Rattus norvegicus [2] = test: The biodistribution of the [125I]-labeled compound in rats after intravenous injection was evaluated in adrenal at 4.00 hrs; value ranges from 1.09-1.22 (ID.kg/g); format: ADME, organism-based
Method in brief: (§2)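 Male Sprague-Dawley rats (250–300 g) under ether anesthesia were given an iv injection of no-carrier-added 125I-labelled agent (10–15 μCi in 0.1 mL saline). The agent was iodinated with chloramine-T in acetate buffer and purified by C-18 HPLC. Groups of N = 3 were killed at 0.25, 1 and 4 h. Blood and tissues were weighed and γ-counted. Values are % ID·kg/g, mean (range).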

Rattus norvegicus [3] = test: The biodistribution of the [125I]-labeled compound in rats after intravenous injection was evaluated in heart at 4.00 hrs; value ranges from 0.11-0.13 (ID.kg/g); format: ADME, organism-based
Method in brief: (§3)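 Male Sprague-Dawley rats (250–300 g), under ether anesthesia, given 10–15 μCi of the NCA ¹²⁵I-labeled agent iv in 0.1 mL saline. Groups of N = 3 were killed at 0.25, 1 or 4 h. Blood and tissues were removed, weighed and counted in a γ-well scintillation counter. Values are mean % ID·kg/g (range).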

Rattus norvegicus [4] = test: The biodistribution of the [125I]-labeled compound in rats after intravenous injection was evaluated in liver at 1.00 hr 0.46-0.90 (ID.kg/g); format: ADME, organism-based; method in brief: as §3
Rattus norvegicus [5] = test: The biodistribution of the [125I]-labeled compound in rats after intravenous injection was evaluated in liver at 0.25 hr; value ranges from; value ranges from 0.45-0.60 (ID.kg/g); format: ADME, organism-based; method in brief: as §3
Rattus norvegicus [6] = test: The biodistribution of the [125I]-labeled compound in rats after intravenous injection was evaluated in fat at 1.00 hrs (ID.kg/g); format: ADME, organism-based, Adipose tissue; method in brief: as §2
Rattus norvegicus [7] = test: The biodistribution of the [125I]-labeled compound in rats after intravenous injection was evaluated in brain at 0.25 hrs; value ranges from 0.10-0.16 (ID.kg/g); format: ADME, organism-based; method in brief: as §2
Rattus norvegicus [8] = test: The biodistribution of the [125I]-labeled compound in rats after intravenous injection was evaluated in heart at 1.00 hrs; value ranges from 0.14-0.18 (ID.kg/g); format: ADME, organism-based; method in brief: as §3
Rattus norvegicus [9] = test: The biodistribution of the [125I]-labeled compound in rats after intravenous injection was evaluated in blood at 1.00 hrs (ID.kg/g); format: ADME, organism-based; method in brief: as §2
Rattus norvegicus [10] = test: The biodistribution of the [125I]-labeled compound in rats after intravenous injection was evaluated in muscle at 0.25 hrs (ID.kg/g); format: ADME, organism-based, Muscle tissue; method in brief: as §1
Rattus norvegicus [11] = test: The biodistribution of the [125I]-labeled compound in rats after intravenous injection was evaluated in lung at 0.25 hrs; value ranges from 1.0-1.14 (ID.kg/g); format: ADME, organism-based; method in brief: as §3
Rattus norvegicus [12] = test: The biodistribution of the [125I]-labeled compound in rats after intravenous injection was evaluated in heart at 0.25 hrs (ID.kg/g); format: ADME, organism-based; method in brief: as §2
Rattus norvegicus [13] = test: The biodistribution of the [125I]-labeled compound in rats after intravenous injection was evaluated in thyroid at 0.25 hrs; value ranges from 1.44-2.04 (ID.kg/g); format: ADME, organism-based, Thyroid gland; method in brief: as §1
Rattus norvegicus [14] = test: The biodistribution of the [125I]-labeled compound in rats after intravenous injection was evaluated in liver at 4.00 hrs (ID.kg/g); format: ADME, organism-based; method in brief: as §3
Rattus norvegicus [15] = test: The biodistribution of the [125I]-labeled compound in rats after intravenous injection was evaluated in muscle at 1.00 hrs (ID.kg/g); format: ADME, organism-based, Muscle tissue; method in brief: as §1
Rattus norvegicus [16] = test: The biodistribution of the [125I]-labeled compound in rats after intravenous injection was evaluated in adrenal at 0.25 hrs; value ranges from 0.84-0.91 (ID.kg/g); format: ADME, organism-based; method in brief: as §2
Rattus norvegicus [17] = test: The biodistribution of the [125I]-labeled compound in rats after intravenous injection was evaluated in fat at 0.25 hr (ID. kg/g); format: ADME, organism-based, Adipose tissue; method in brief: as §2
Rattus norvegicus [18] = test: The biodistribution of the [125I]-labeled compound in rats after intravenous injection was evaluated in adrenal at 1.00 hrs; value ranges from 0.78-1.46 (ID.kg/g); format: ADME, organism-based; method in brief: as §2
Rattus norvegicus [19] = test: The biodistribution of the [125I]-labeled compound in rats after intravenous injection was evaluated in blood at 0.25 hrs (ID.kg/g); format: ADME, organism-based; method in brief: as §2
Rattus norvegicus [20] = test: The biodistribution of the [125I]-labeled compound in rats after intravenous injection was evaluated in thyroid at 1.00 hrs; value ranges from 1.41-1.72 (ID.kg/g); format: ADME, organism-based, Thyroid gland; method in brief: as §1
Rattus norvegicus [21] = test: The biodistribution of the [125I]-labeled compound in rats after intravenous injection was evaluated in kidney at 1.00 hrs; value ranges from 0.35-0.42 (ID.kg/g); format: ADME, organism-based; method in brief: as §3
Rattus norvegicus [22] = test: The biodistribution of the [125I]-labeled compound in rats after intravenous injection was evaluated in lung at 1.00 hrs; value ranges from 0.65-0.85 (ID.kg/g); format: ADME, organism-based; method in brief: as §3
Rattus norvegicus [23] = test: The biodistribution of the [125I]-labeled compound in rats after intravenous injection was evaluated in muscle at 4.00 hrs (ID.kg/g); format: ADME, organism-based, Muscle tissue; method in brief: as §1
Rattus norvegicus [24] = test: The biodistribution of the [125I]-labeled compound in rats after intravenous injection was evaluated in kidney at 0.25 hr; value ranges from 0.35-0.39 (ID.kg/g); format: ADME, organism-based; method in brief: as §3
Rattus norvegicus [25] = test: The biodistribution of the [125I]-labeled compound in rats after intravenous injection was evaluated in lung at 4.00 hrs; value ranges from 0.53-0.59 (ID.kg/g); format: ADME, organism-based; method in brief: as §1
Rattus norvegicus [26] = test: The biodistribution of the [125I]-labeled compound in rats after intravenous injection was evaluated in brain at 4.00 hrs (ID.kg/g); format: ADME, organism-based; method in brief: as §2
Rattus norvegicus [27] = test: The biodistribution of the [125I]-labeled compound in rats after intravenous injection was evaluated in brain at 1.00 hrs; value ranges from 0.08-0.10 (ID.kg/g); format: ADME, organism-based; method in brief: as §2
Rattus norvegicus [28] = test: The biodistribution of the [125I]-labeled compound in rats after intravenous injection was evaluated in fat at 4.00 hrs; value ranges from 0.02-0.04 (ID.kg/g); format: ADME, organism-based, Adipose tissue; method in brief: as §2
Rattus norvegicus [29] = test: The biodistribution of the [125I]-labeled compound in rats after intravenous injection was evaluated in blood at 4.00 hrs (ID.kg/g); format: ADME, organism-based; method in brief: as §2
Rattus norvegicus [30] = test: The biodistribution of the [125I]-labeled compound in rats after intravenous injection was evaluated in kidney at 4.00 hrs; value ranges from. 28-0.30(ID.kg/g); format: ADME, organism-based; method in brief: as §3

## CCCCCCN1CCN(c2ccc(I)cc2)CC1
Rattus norvegicus [1]
  Biodistribution: 2.8%
Rattus norvegicus [2]
  Biodistribution: 1.22%
Rattus norvegicus [3]
  Biodistribution: 0.13%
Rattus norvegicus [4]
  Biodistribution: 0.9%
Rattus norvegicus [5]
  Biodistribution: 0.6%
Rattus norvegicus [6]
  Biodistribution: 0.02 % ID·kg/g
Rattus norvegicus [7]
  Biodistribution: 0.16%
Rattus norvegicus [8]
  Biodistribution: 0.18%
Rattus norvegicus [9]
  Biodistribution: 0.01 % ID·kg/g
Rattus norvegicus [10]
  Biodistribution: 0.03 % ID·kg/g
Rattus norvegicus [11]
  Biodistribution: 1.14%
Rattus norvegicus [12]
  Biodistribution: 0.24%
Rattus norvegicus [13]
  Biodistribution: 2.04%
Rattus norvegicus [14]
  Biodistribution: 0.78%
Rattus norvegicus [15]
  Biodistribution: 0.02 %ID·kg/g
Rattus norvegicus [16]
  Biodistribution: 0.91%
Rattus norvegicus [17]
  Biodistribution: 0.01 % ID·kg/g
Rattus norvegicus [18]
  Biodistribution: 1.46%
Rattus norvegicus [19]
  Biodistribution: 0.01 % ID·kg/g
Rattus norvegicus [20]
  Biodistribution: 1.72%
Rattus norvegicus [21]
  Biodistribution: 0.42%
Rattus norvegicus [22]
  Biodistribution: 0.85%
Rattus norvegicus [23]
  Biodistribution: 0.02 %ID·kg/g
Rattus norvegicus [24]
  Biodistribution: 0.39%
Rattus norvegicus [25]
  Biodistribution: 0.59%
Rattus norvegicus [26]
  Biodistribution: 0.09%
Rattus norvegicus [27]
  Biodistribution: 0.1%
Rattus norvegicus [28]
  Biodistribution: 0.04%
Rattus norvegicus [29]
  Biodistribution: 0.01 % ID·kg/g
Rattus norvegicus [30]
  Biodistribution: 0.3%
